In series [1] the test system is Glutamate NMDA receptor GRIN1/GRIN2B (Homo sapiens). In words: Inhibition of human GluN1-1a/NR2B receptor expressed in transgenic mouse fibroblast cells assessed as inhibition of L-glutamate-induced excitotoxicity at 20 uM by measuring LDH activity by cell based assay.
Series [2] deals with T1, Glutamate NMDA receptor; GRIN1/GRIN2A (Homo sapiens, UniProt Q05586+Q12879). Description: Inhibition of human GluN1-1a/NR2A receptor expressed in transgenic mouse fibroblast cells assessed as inhibition of L-glutamate-induced excitotoxicity at 50 uM by measuring LDH activity by cell based assay. The method in brief:
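Mouse fibroblasts stably expressing human GluN1-1a/2A or GluN1-1a/2B receptors were exposed to 10 μM L-glutamate plus glycine with test agent. Excitotoxicity was read as LDH activity in the medium. Agonists alone defined 100%; agonists plus 100 μM ketamine defined 0%. Percent inhibition at the single test concentration came from at least three independent experiments.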

The target in series [3] is T2, Acetylcholinesterase (Homo sapiens, UniProt P22303). Description: Inhibition of recombinant human AChE expressed in HEK293 cells by Ellman's method. The format is cell-based.
Another series deals with Cholinesterase (Equus caballus, UniProt P81908). In words: Inhibition of recombinant equine BChE by Ellman's method. Background: Ellman's reagent forms a yellow product with free thiols.
Series [4] can be described thus: Solubility of the compound at >= 50 uM. In kind it is physicochemical.
A short description of series [5]: Selectivity ratio of IC50 for recombinant human AChE to IC50 for equine BuChE.
For series [6], the target named is Glutamate NMDA receptor; GRIN1/GRIN2B (Homo sapiens, UniProt Q05586+Q13224). Description: Inhibition of human GluN1-1a/NR2B receptor expressed in transgenic mouse fibroblast cells assessed as inhibition of L-glutamate-induced excitotoxicity by measuring LDH activity by cell based assay. The gist of the method: (§1)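 Stably transfected mouse fibroblasts expressing human GluN1-1a/2A or GluN1-1a/2B receptors; excitotoxicity induced with 10 μM L-glutamate plus 10 μM glycine and quantified as LDH activity in medium. Agonists without antagonist defined 100%; agonists plus 100 μM ketamine defined 0%. IC50 ± SD from at least three independent experiments.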

The target of series [7] is T1, Glutamate NMDA receptor; GRIN1/GRIN2A. Description: Inhibition of human GluN1-1a/NR2A receptor expressed in transgenic mouse fibroblast cells assessed as inhibition of L-glutamate-induced excitotoxicity by measuring LDH activity by cell based assay. The gist of the method: as §1
The target in series [8] is T2, Acetylcholinesterase. Description: Inhibition of recombinant human AChE expressed in HEK293 cells at 20 uM by Ellman's method relative to control. In kind it is cell-based.
In series [9] the target is Cholinesterase (Equus caballus) (UniProt P81908). Description: Inhibition of recombinant equine BChE at 20 uM by Ellman's method relative to control. The method in brief:
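Ellman assay with equine BChE as enzyme, compound at single concentration as listed; percent inhibition relative to control, measured in triplicate.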

Series [10] can be described thus: Solubility of the compound in buffer at > 20 uM. The format is physicochemical.
The target of series [11] is T2, Acetylcholinesterase. Description: Inhibition of recombinant human AChE expressed in HEK293 cells at 50 uM by Ellman's method relative to control. The format is cell-based.

29 molecules from ChEMBL document CHEMBL4823302, “Evaluation of γ-carboline-phenothiazine conjugates as simultaneous NMDA receptor blockers and cholinesterase inhibitors” (Bioorg Med Chem, 2021) can be followed below.

A word on the inhibition: it is the relative decrease from the control value, in per cent. A word on the IC50: it is the concentration at which inhibition is half-maximal.

Cholinesterase, sequence (P81908 whole entry): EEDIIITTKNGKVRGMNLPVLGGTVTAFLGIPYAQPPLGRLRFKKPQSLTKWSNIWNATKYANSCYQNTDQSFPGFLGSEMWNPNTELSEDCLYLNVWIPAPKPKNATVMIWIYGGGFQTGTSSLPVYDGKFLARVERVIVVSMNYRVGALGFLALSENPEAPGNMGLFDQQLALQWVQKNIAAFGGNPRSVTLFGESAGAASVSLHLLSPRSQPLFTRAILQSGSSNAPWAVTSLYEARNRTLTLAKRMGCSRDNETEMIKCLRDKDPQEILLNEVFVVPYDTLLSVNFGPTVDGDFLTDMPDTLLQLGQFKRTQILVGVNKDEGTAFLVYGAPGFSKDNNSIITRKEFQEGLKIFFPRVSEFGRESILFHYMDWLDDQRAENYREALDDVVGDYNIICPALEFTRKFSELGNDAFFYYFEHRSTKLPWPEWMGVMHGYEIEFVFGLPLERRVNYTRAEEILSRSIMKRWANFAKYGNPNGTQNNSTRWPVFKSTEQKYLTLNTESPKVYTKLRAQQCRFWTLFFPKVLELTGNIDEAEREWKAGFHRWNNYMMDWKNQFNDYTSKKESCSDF
Glutamate NMDA receptor; GRIN1/GRIN2B, sequence (Q13224 whole entry, looked up, other chains not shown): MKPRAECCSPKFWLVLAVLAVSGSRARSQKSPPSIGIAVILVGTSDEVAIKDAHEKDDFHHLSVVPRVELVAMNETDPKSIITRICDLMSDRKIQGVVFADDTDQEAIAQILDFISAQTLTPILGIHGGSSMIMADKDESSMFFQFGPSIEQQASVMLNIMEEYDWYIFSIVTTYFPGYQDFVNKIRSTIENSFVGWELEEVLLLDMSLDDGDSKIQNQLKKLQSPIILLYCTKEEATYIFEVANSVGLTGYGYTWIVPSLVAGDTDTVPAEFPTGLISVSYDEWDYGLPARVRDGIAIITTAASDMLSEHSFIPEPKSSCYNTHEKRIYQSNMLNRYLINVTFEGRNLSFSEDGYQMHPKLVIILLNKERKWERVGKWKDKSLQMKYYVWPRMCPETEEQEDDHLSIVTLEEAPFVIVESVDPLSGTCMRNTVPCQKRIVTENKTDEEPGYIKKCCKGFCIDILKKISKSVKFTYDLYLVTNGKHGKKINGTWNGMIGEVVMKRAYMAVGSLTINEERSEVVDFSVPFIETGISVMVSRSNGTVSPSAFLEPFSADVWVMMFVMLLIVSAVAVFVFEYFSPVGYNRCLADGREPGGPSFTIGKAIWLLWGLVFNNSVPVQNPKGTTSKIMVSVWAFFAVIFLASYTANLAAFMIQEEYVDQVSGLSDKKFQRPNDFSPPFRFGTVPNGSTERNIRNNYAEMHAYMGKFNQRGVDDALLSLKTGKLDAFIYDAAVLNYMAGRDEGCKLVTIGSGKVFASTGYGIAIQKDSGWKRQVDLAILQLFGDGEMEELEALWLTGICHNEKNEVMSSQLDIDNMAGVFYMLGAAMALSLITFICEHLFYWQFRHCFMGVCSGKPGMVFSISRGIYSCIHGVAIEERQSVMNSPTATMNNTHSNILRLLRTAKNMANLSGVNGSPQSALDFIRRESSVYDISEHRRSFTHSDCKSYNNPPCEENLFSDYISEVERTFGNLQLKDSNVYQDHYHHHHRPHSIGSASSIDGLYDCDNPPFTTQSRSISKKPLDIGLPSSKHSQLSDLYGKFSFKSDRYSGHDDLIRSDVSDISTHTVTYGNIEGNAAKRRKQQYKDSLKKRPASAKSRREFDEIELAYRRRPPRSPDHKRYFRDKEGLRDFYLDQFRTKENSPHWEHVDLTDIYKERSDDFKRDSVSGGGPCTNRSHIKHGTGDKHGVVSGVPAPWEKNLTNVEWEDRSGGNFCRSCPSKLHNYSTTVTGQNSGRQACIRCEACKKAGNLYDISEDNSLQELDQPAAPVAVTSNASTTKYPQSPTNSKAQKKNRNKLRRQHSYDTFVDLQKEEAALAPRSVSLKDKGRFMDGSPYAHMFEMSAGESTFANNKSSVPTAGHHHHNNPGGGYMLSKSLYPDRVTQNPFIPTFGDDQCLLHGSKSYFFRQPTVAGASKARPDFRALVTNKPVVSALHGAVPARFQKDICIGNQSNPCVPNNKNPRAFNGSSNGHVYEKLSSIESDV
T2 sequence (P22303 whole entry): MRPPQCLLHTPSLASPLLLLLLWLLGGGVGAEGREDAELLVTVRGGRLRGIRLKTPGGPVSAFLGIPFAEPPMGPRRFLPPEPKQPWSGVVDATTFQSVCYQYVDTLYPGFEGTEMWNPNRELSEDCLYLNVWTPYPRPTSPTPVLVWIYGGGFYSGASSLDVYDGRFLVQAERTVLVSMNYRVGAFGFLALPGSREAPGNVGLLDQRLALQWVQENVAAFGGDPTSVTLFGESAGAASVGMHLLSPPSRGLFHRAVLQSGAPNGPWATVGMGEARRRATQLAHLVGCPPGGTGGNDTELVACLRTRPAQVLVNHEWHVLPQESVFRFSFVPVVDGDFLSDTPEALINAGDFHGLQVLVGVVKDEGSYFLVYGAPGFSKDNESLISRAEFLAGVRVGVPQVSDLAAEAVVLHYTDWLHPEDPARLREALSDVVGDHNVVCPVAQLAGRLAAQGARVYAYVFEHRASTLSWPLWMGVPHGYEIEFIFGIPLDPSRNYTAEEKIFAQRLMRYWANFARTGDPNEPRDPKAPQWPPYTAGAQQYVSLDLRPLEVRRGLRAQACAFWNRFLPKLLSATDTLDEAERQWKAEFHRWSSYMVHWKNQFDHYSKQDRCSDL
Cholinesterase (Equus caballus), sequence (P81908 whole entry): as the sequence (P81908 whole entry) above

As for `c1ccc2c(c1)c1cnccc1n2CCCCCCCCCn1c2ccccc2c2cnccc21`, the inhibition in series [1] and in series [2] was less than 50% in each case. For the same molecule, the concentration for half-maximal inhibition (IC50) at Acetylcholinesterase [3] was 0.08 µM.
For `COc1ccc2[nH]c3c(c2c1)CN(Cc1ccccc1)CC3`, the IC50 at Cholinesterase was 6.3 µM; at Acetylcholinesterase [3] it was 52.7 µM. Besides, the inhibition in series [1] and in series [2] was less than 50% each time. For the same molecule, the solubility entry in series [4] was “Insoluble”.
Take `Fc1ccc2[nH]c3ccncc3c2c1`: the IC50 was 0.55 µM at Cholinesterase and 11.4 µM at Acetylcholinesterase [3]. Moreover, the inhibition in series [1] and in series [2] was less than 50% each time. In addition, the solubility result in [4] is on record as “Insoluble”.
Take `COc1cc2c(cc1OC)C(=O)C(CC1CCN(Cc3ccccc3)CC1)C2` (stereo not drawn): the inhibition in [2] is less than 50%.
Regarding `O=C(CCn1c2ccncc2c2cc(F)ccc21)N1c2ccccc2Sc2ccccc21`, the IC50 at Cholinesterase was determined as 0.008 µM; in [6], 2.7 µM; at Acetylcholinesterase [3], 6.2 µM; in series [7], 1.7 µM. In addition, the Ratio IC50 in series [5] turned out to be 775.
With `C[n+]1ccc2c(c1)c1ccccc1n2CCCCCCCCCn1c2ccccc2c2c[n+](C)ccc21`, the IC50 on Acetylcholinesterase [3] was 0.00033 µM.
Take `Cc1ccc2c(c1)c1c[n+](C)ccc1n2CCC(=O)N1c2ccccc2Sc2ccccc21`: the IC50 on Cholinesterase worked out at 0.032 µM; in series [6] it was 0.5 µM; at Acetylcholinesterase [3] it was 1.1 µM; in series [7], 0.9 µM.
As to `COc1ccc2c(c1)c1c[n+](C)ccc1n2CCC(=O)N1c2ccccc2Sc2ccccc21`, the IC50 is 0.041 µM at Cholinesterase, 0.2 µM in series [6], 5.3 µM on Acetylcholinesterase [3] and 0.4 µM in series [7].
As to `c1ccc2c(c1)[nH]c1ccncc12`, the IC50 on Cholinesterase turned out to be 1.2 µM; at Acetylcholinesterase [3], 21.4 µM. The inhibition in series [2] was less than 50%. Moreover, the solubility result in series [4] is reported as “Insoluble”.
For the molecule `Cc1ccc2[nH]c3ccncc3c2c1`, the IC50 came to 1.4 µM on Cholinesterase and 35.4 µM on Acetylcholinesterase [3]. For the same molecule, the inhibition in series [1] and in series [2] was less than 50% throughout. The solubility result in series [4] is “Insoluble”.
Regarding `COc1ccc2[nH]c3cc[n+](C)cc3c2c1.[I-]`, the IC50 on Cholinesterase was 9.8 µM; on Acetylcholinesterase [3], 14.7 µM. Besides, the inhibition in series [1] and in [2] was less than 50% in each case. Also, in series [4], the solubility entry was “Insoluble”.
Take `Cc1ccc2[nH]c3cc[n+](C)cc3c2c1.[I-]`: the IC50 on Cholinesterase stood at 5.5 µM; at Acetylcholinesterase [3] it was 9.1 µM. The inhibition in series [1] and in series [2] was less than 50% each time. In addition, in series [4], the solubility result is “Insoluble”.
On to `COc1ccc2c(c1)c1cnccc1n2CCC(=O)N1c2ccccc2Sc2ccccc21`, for which the IC50 amounted to 0.037 µM at Cholinesterase, 0.6 µM in series [6], 0.54 µM at Acetylcholinesterase [3] and 0.8 µM in series [7].
As to `Cc1ccc2c(c1)c1cnccc1n2CCC(=O)N1c2ccccc2Sc2ccccc21`, the IC50 was determined as 0.016 µM on Cholinesterase, 1.5 µM in series [6], 0.51 µM at Acetylcholinesterase [3] and 1.3 µM in series [7].
For the molecule `c1ccc2c(c1)Nc1ccccc1S2` [PHENOTHIAZINE], the figures for the inhibition (in series [2]; at Acetylcholinesterase [8]; in [9]) were less than 50%, less than 30% and less than 50%, respectively. Also, the solubility entry in series [10] is listed as “Insoluble”.
In the case of `O=C(CCn1c2ccccc2c2c[n+](Cc3ccccc3)ccc21)N1c2ccccc2Sc2ccccc21`, the IC50 on Cholinesterase was 0.011 µM; in [6], 0.9 µM; at Acetylcholinesterase [3], 2.2 µM; in [7] it was 1 µM.
As to `CN1CCc2c(c3ccccc3n2CCCCCCCCCn2c3c(c4ccccc42)CN(C)CC3)C1`, the inhibition in series [1] and in series [2] was less than 50% throughout.
As to `Cc1ccc2[nH]c3c(c2c1)CN(Cc1ccccc1)CC3`, the IC50 on Cholinesterase is 1.4 µM; at Acetylcholinesterase [3], 35.1 µM. The inhibition in [1] and in series [2] was less than 50% throughout. Also, the solubility entry in series [4] is “Insoluble”.
As to `CN1CCc2[nH]c3ccccc3c2C1`, the IC50 on Cholinesterase was 6.5 µM. For the same molecule, the inhibition (in series [1]; in series [2]; on Acetylcholinesterase [11]) was less than 50% each time. Moreover, in series [4], the solubility result was “Insoluble”.
In the case of `C[n+]1ccc2c(c1)c1ccccc1n2CCC(=O)N1c2ccccc2Sc2ccccc21`, the IC50 is 0.041 µM at Cholinesterase, 1.4 µM in series [6], 2.2 µM at Acetylcholinesterase [3] and 2.4 µM in series [7].
For the molecule `COc1ccc2[nH]c3ccncc3c2c1`, the IC50 at Cholinesterase is 12.6 µM; at Acetylcholinesterase [3] it was 49.6 µM. In addition, the inhibition in series [1] and in series [2] was less than 50% throughout. The solubility result in series [4] is listed as “Insoluble”.
Regarding `Cn1ccc2nc3ccccc3c-2c1.I`, the IC50 on Cholinesterase was determined as 0.89 µM; at Acetylcholinesterase [3], 8.7 µM. In addition, the inhibition in series [1] and in series [2] was less than 50% throughout. The solubility result in series [4] is listed as “Insoluble”.
With `Fc1ccc2[nH]c3c(c2c1)CN(Cc1ccccc1)CC3`, the results for the half-inhibitory concentration (IC50) on Cholinesterase and at Acetylcholinesterase [3] were 2.1 µM and 17.6 µM, respectively. Moreover, the inhibition in series [1] and in [2] was less than 50% throughout. The solubility result in series [4] and in series [10] was “Insoluble” throughout.
With `c1ccc(CN2CCc3[nH]c4ccccc4c3C2)cc1`, the IC50 on Cholinesterase worked out at 6.5 µM; at Acetylcholinesterase [3], 20.4 µM. Besides, the inhibition in series [1] and in series [2] was less than 50% each time. Moreover, the solubility entry in series [4] is “Insoluble”.
With `C[n+]1ccc2c(c1)c1cc(F)ccc1n2CCC(=O)N1c2ccccc2Sc2ccccc21`, the IC50 on Cholinesterase worked out at 0.032 µM; in series [6], 2.1 µM; at Acetylcholinesterase [3], 2.6 µM; in series [7] it was 3 µM.
In the case of `CN1CCc2c(c3ccccc3n2CCC(=O)N2c3ccccc3Sc3ccccc32)C1`, the half-maximal inhibitory concentration (IC50) on Cholinesterase worked out at 0.17 µM; on Acetylcholinesterase [3], 7.8 µM. The inhibition in [1] and in series [2] was less than 50% in each case. Further, in [4], the solubility entry is on record as “Insoluble”.
Take `[Br-].c1ccc(C[n+]2ccc3[nH]c4ccccc4c3c2)cc1`: the figures for the IC50 at Cholinesterase and on Acetylcholinesterase [3] were 1.9 µM and 8.6 µM, respectively. For the same molecule, the inhibition in series [1] and in series [2] was less than 50% in each case. Besides, in series [4], the solubility result was “Insoluble”.
Consider `C[n+]1ccc2[nH]c3ccc(F)cc3c2c1.[I-]`, for which the IC50 amounted to 2.7 µM on Cholinesterase and 1.9 µM at Acetylcholinesterase [3]. For the same molecule, the inhibition in series [1] and in [2] was less than 50% throughout. Moreover, in series [4], the solubility entry was “Insoluble”.
As for `O=C(CCn1c2ccccc2c2cnccc21)N1c2ccccc2Sc2ccccc21`, the IC50 at Cholinesterase came out at 0.008 µM; in series [6] it was 3 µM; on Acetylcholinesterase [3] it was 2.3 µM; in [7], 4.2 µM.
